Source: ChEMBL document CHEMBL1141261, “Eremophilane sesquiterpenes from Ligularia macrophylla” (J Nat Prod, 2007)
Values after ≈ are worked out from the molar mass of the structure shown.

What follows are compounds tested on A549 (assay: Cytotoxicity against human A549 cells).
Format: functional, cell-based
How it was run: (§1)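 Test samples were dissolved in DMSO and diluted into culture medium to a final DMSO level of ≤1% (v/v). Human lung carcinoma A-549 and breast adenocarcinoma MCF-7 lines were used. Cell culture and the remaining steps followed an earlier published protocol.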

SMILES | EC50 [µg/mL]
Cc1coc2cc3c(c(C)c12)[C@@H](C)CCC3=O | 11.9 (≈ 52.1 µM)
Cc1cc2c(C)coc2cc1[C@H](C)CCC=O | 10 (≈ 43.4 µM)
C/C=C(/CO)C(=O)O[C@@H]1c2c(C)coc2C[C@@]23O[C@@H]2CC[C@H](C)[C@@]13C | > 20
C/C=C(/C)C(=O)O[C@@H]1c2c(C)coc2C[C@]23O[C@H]2CC[C@H](C)[C@@]13C | 9.4 (≈ 28.4 µM)
C/C=C(/C)C(=O)O[C@H]1c2c(C)coc2C[C@H]2C(=O)CC[C@H](C)[C@]21C | ≥ 20
Cc1coc2c1[C@@H](O)[C@]1(C)[C@@H](C)CC[C@@H]3O[C@@]31C2 | ≥ 20
Cc1coc2cc3c(c(C)c12)[C@@H](C)CC[C@@H]3O | 13.8 (≈ 59.9 µM)
CC(C=O)C1=C[C@@]2(C)C(=CC1=O)[C@H](O)CC[C@@H]2C (mixture of isomers) | 18.4
Cc1cc2c(C)coc2c2c1CCCC2C (stereo not drawn) [FARFUGIN A] | 10.9 (≈ 50.9 µM)

Each compound was assayed on MCF7 (assay: Cytotoxicity against human MCF7 cells).
Format: functional, cell-based
How it was run: as §1

SMILES | EC50 [µg/mL]
Cc1coc2cc3c(c(C)c12)[C@@H](C)CCC3=O | 15.2 (≈ 66.6 µM)
Cc1cc2c(C)coc2cc1[C@H](C)CCC=O | > 20
C/C=C(/CO)C(=O)O[C@@H]1c2c(C)coc2C[C@@]23O[C@@H]2CC[C@H](C)[C@@]13C | 17.3 (≈ 49.9 µM)
C/C=C(/C)C(=O)O[C@@H]1c2c(C)coc2C[C@]23O[C@H]2CC[C@H](C)[C@@]13C | > 20
C/C=C(/C)C(=O)O[C@H]1c2c(C)coc2C[C@H]2C(=O)CC[C@H](C)[C@]21C | ≥ 20
Cc1coc2c1[C@@H](O)[C@]1(C)[C@@H](C)CC[C@@H]3O[C@@]31C2 | ≥ 20
Cc1coc2cc3c(c(C)c12)[C@@H](C)CC[C@@H]3O | 15.2 (≈ 66 µM)
CC(C=O)C1=C[C@@]2(C)C(=CC1=O)[C@H](O)CC[C@@H]2C (mixture of isomers) | > 20
Cc1cc2c(C)coc2c2c1CCCC2C (stereo not drawn) [FARFUGIN A] | 13.6 (≈ 63.5 µM)
